According to ChEMBL document CHEMBL1123969, “Cardiovascular effects of new water-soluble derivatives of forskolin” (J Med Chem, 1988):
Converted amounts (≈) assume the structure as drawn.

Assays:
Felis catus = assay: Effective dose for lowering blood pressure in anesthetized cat when administered intravenously; type: functional; conditions: iv
In short: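 Cats of either sex, 3–4 kg, under ether induction and chloralose (70 mg/kg iv). Compounds in distilled water or propylene glycol were given iv via the femoral vein at 0.01–10 mg/kg. Fall in mean arterial pressure read 10 min post-dose. ED20 taken graphically from the log dose-response curve, with doses run in triplicate.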

Cavia porcellus [1] = species: Cavia porcellus; assay: Positive inotropic activity was assessed in spontaneously beating guinea pig atria; NA=Not active; type: functional, organism-based
In short: (§1)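 Guinea pig atria, spontaneously beating, in Ringer solution at 32 °C gassed with 95% O2/5% CO2. Isometric force recorded at 0.5–1 g initial tension after 30 min stabilization. Compounds in water or propylene glycol given cumulatively at 0.01–30 μg/mL, with 7 min contact per dose. EC50 for a 50% force increase taken graphically from the dose-response curve, in triplicate.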

Cavia porcellus [2] = species: Cavia porcellus; assay: Positive inotropic activity in spontaneously beating guinea pig atria; type: functional, organism-based; in short: as §1

EC50 (Cavia porcellus [1]) | EC50 (Cavia porcellus [2]) | Compound | ED20 (Felis catus)
Not Active |  | C=C[C@@]1(C)CC(=O)[C@]2(O)C3(C)C(C(O)C(OC(=O)Cn4cnc5ccccc54)[C@@]2(C)O1)C(C)(C)CC[C@@H]3O (stereo partly drawn) | 10 mg/kg
Not Active |  | C=C[C@@]1(C)CC(=O)[C@]2(O)C3(C)C(C(OC(=O)C(C)N4CCCCC4)C(O)[C@@]2(C)O1)C(C)(C)CC[C@@H]3O.Cl (stereo partly drawn) | 1 mg/kg
Not Active |  | C=C[C@@]1(C)CC(=O)[C@]2(O)C3(C)C(C(O)C(OC(=O)CN(C)C4CCCCC4)[C@@]2(C)O1)C(C)(C)CC[C@@H]3O (stereo partly drawn) | 10 mg/kg
 | 3 µg/mL (≈ 5.1 µM) | C=C[C@@]1(C)CC(=O)[C@]2(O)C3(C)C(C(OC(=O)Cn4cnc5c4c(=O)n(C)c(=O)n5C)C(O)[C@@]2(C)O1)C(C)(C)CC[C@@H]3O (stereo partly drawn) | 4.5 mg/kg
 | 0.74 µg/mL (≈ 1.26 µM) | C=C[C@@]1(C)CC(=O)[C@]2(O)C3(C)C(C(O)C(OC(=O)Cn4cnc5c4c(=O)n(C)c(=O)n5C)[C@@]2(C)O1)C(C)(C)CC[C@@H]3O (stereo partly drawn) | 3 mg/kg
 | > 30 µg/mL | C=C[C@@]1(C)CC(=O)[C@]2(O)C3(C)C(C(O)C(OC(=O)CN4CCCC(C)C4)[C@@]2(C)O1)C(C)(C)CC[C@@H]3O.Cl (stereo partly drawn) | 10 mg/kg
 | > 30 µg/mL | C=C[C@@]1(C)CC(=O)[C@]2(O)C3(C)C(C(OC(=O)C(C)N4CCOCC4)C(O)[C@@]2(C)O1)C(C)(C)CC[C@@H]3O.Cl (stereo partly drawn) | 3 mg/kg
Not Active |  | C=C[C@@]1(C)CC(=O)[C@]2(O)C3(C)C(C(O)C(OC(=O)CCN4CCN(C)CC4)[C@@]2(C)O1)C(C)(C)CC[C@@H]3O.Cl (stereo partly drawn) | 
 | 3 µg/mL | C=C[C@@]1(C)CC(=O)[C@]2(O)C3(C)C(C(OC(=O)CN4CCCC4)C(O)[C@@]2(C)O1)C(C)(C)CC[C@@H]3O.Cl (stereo partly drawn) | 1 mg/kg
 | 0.9 µg/mL (≈ 1.49 µM) | C=C[C@@]1(C)CC(=O)[C@]2(O)C3(C)C(C(O)C(OC(=O)C(C)n4cnc5c4c(=O)n(C)c(=O)n5C)[C@@]2(C)O1)C(C)(C)CC[C@@H]3O (stereo partly drawn) | 5 mg/kg
 | 10 µg/mL | C=C[C@@]1(C)CC(=O)[C@]2(O)C3(C)C(C(OC(=O)CNCc4ccccc4)C(O)[C@@]2(C)O1)C(C)(C)CC[C@@H]3O.Cl (stereo partly drawn) | 3.5 mg/kg
 | > 30 µg/mL | C=C[C@@]1(C)CC(=O)[C@]2(O)C3(C)C(C(OC(=O)CN4CCCC(C)C4)C(O)[C@@]2(C)O1)C(C)(C)CC[C@@H]3O.Cl (stereo partly drawn) | 5.4 mg/kg
Not Active |  | C=C[C@@]1(C)CC(=O)[C@]2(O)C3(C)C(C(O)C(OC(=O)CCCCCCCCCCCN4CCOCC4)[C@@]2(C)O1)C(C)(C)CC[C@@H]3O.Cl (stereo partly drawn) | 1.6 mg/kg
 | 30 µg/mL | C=C[C@@]1(C)CC(=O)[C@]2(O)C3(C)C(C(O)C(OC(=O)CCCCN4CCCCC4)[C@@]2(C)O1)C(C)(C)CC[C@@H]3O.Cl (stereo partly drawn) | 1 mg/kg
Not Active |  | C=C[C@@]1(C)CC(=O)[C@]2(O)C3(C)C(C(O)C(OC(=O)C(C)N4CCN(C)CC4)[C@@]2(C)O1)C(C)(C)CC[C@@H]3O.Cl (stereo partly drawn) | 10 mg/kg
 | 1.2 µg/mL (≈ 1.96 µM) | C=C[C@@]1(C)CC(=O)[C@]2(O)C3(C)C(C(OC(=O)CN4CCC(NC(=O)c5ccccc5)CC4)C(O)[C@@]2(C)O1)C(C)(C)CC[C@@H]3O (stereo partly drawn) | 4 mg/kg
 | 30 µg/mL | C=C[C@@]1(C)CC(=O)[C@]2(O)C3(C)C(C(OC(=O)CN4CCN(C)CC4)C(O)[C@@]2(C)O1)C(C)(C)CC[C@@H]3O.Cl (stereo partly drawn) | 1.3 mg/kg
 | 3 µg/mL | C=C[C@@]1(C)CC(=O)[C@]2(O)C3(C)C(C(O)C(OC(=O)C(C)(C)N4CCOCC4)[C@@]2(C)O1)C(C)(C)CC[C@@H]3O.Cl (stereo partly drawn) | 1.8 mg/kg
Not Active |  | C=C[C@@]1(C)CC(=O)[C@]2(O)C3(C)C(C(O)C(OC(=O)CCCN4CCN(C)CC4)[C@@]2(C)O1)C(C)(C)CC[C@@H]3O.Cl (stereo partly drawn) | 0.8 mg/kg
Not Active |  | C=C[C@@]1(C)CC(=O)[C@]2(O)C3(C)C(C(O)C(OC(=O)CCCn4cnc5c4c(=O)n(C)c(=O)n5C)[C@@]2(C)O1)C(C)(C)CC[C@@H]3O (stereo partly drawn) | 3 mg/kg
 | > 30 µg/mL | C=C[C@@]1(C)CC(=O)[C@]2(O)C3(C)C(C(O)C(OC(=O)CN4CCC(C)CC4)[C@@]2(C)O1)C(C)(C)CC[C@@H]3O.Cl (stereo partly drawn) | 10 mg/kg
 | > 30 µg/mL | C=C[C@@]1(C)CC(=O)[C@]2(O)C3(C)C(C(O)C(OC(=O)CNC(C)(C)C)[C@@]2(C)O1)C(C)(C)CC[C@@H]3O.Cl (stereo partly drawn) | 1 mg/kg
Not Active |  | C=C[C@@]1(C)CC(=O)[C@]2(O)C3(C)C(C(O)C(OC(=O)C(C)Nc4ccccc4)[C@@]2(C)O1)C(C)(C)CC[C@@H]3O (stereo partly drawn) | 3 mg/kg
 | 3 µg/mL (≈ 5.12 µM) | C=C[C@@]1(C)CC(=O)[C@]2(O)C3(C)C(C(OC(=O)CN4CCC(O)(c5ccccc5)CC4)C(O)[C@@]2(C)O1)C(C)(C)CC[C@@H]3O (stereo partly drawn) | 5 mg/kg
 | > 30 µg/mL | C=C[C@@]1(C)CC(=O)[C@]2(O)C3(C)C(C(O)C(OC(=O)CCCN4CCCCC4)[C@@]2(C)O1)C(C)(C)CC[C@@H]3O.Cl (stereo partly drawn) | 0.3 mg/kg
 | 1.9 µg/mL | C=C[C@@]1(C)CC(=O)[C@]2(O)C3(C)C(C(OC(=O)CN4CCCCCC4)C(O)[C@@]2(C)O1)C(C)(C)CC[C@@H]3O.Cl (stereo partly drawn) | 1 mg/kg

EC50 (Cavia porcellus [1]) | EC50 (Cavia porcellus [2]) | Compound | ED20 (Felis catus)
 | > 30 µg/mL | C=C[C@@]1(C)CC(=O)[C@]2(O)C3(C)C(C(O)C(OC(=O)CN4CCN(C)CC4)[C@@]2(C)O1)C(C)(C)CC[C@@H]3O.Cl (stereo partly drawn) | 0.9 mg/kg
Not Active |  | C=C[C@@]1(C)CC(=O)[C@]2(O)C3(C)C(C(OC(=O)CN(C)C4CCCCC4)C(O)[C@@]2(C)O1)C(C)(C)CC[C@@H]3O.ClC(Cl)Cl (stereo partly drawn) | 3.5 mg/kg
Not Active |  | C=C[C@@]1(C)CC(=O)[C@]2(O)C3(C)C(C(OC(=O)C(C)N4CCN(C)CC4)C(O)[C@@]2(C)O1)C(C)(C)CC[C@@H]3O.Cl (stereo partly drawn) | 3 mg/kg
Not Active |  | C=C[C@@]1(C)CC(=O)[C@]2(O)C3(C)C(C(OC(=O)CCCN4CCCCC4)C(O)[C@@]2(C)O1)C(C)(C)CC[C@@H]3O.Cl (stereo partly drawn) | 3 mg/kg
 | 10 µg/mL | C=C[C@@]1(C)CC(=O)[C@]2(O)C3(C)C(C(O)C(OC(=O)CCCN4CCOCC4)[C@@]2(C)O1)C(C)(C)CC[C@@H]3O.Cl (stereo partly drawn) | 1.8 mg/kg
 | 0.3 µg/mL (≈ 0.995 µM) | CC(CCc1ccc(O)cc1)NCCc1ccc(O)c(O)c1 (stereo not drawn) [DOBUTAMINE] | 
 |  | Nc1cc(N2CCCCC2)nc(N)[n+]1[O-] [MINOXIDIL] | 0.9 mg/kg
 | > 30 µg/mL | C=C[C@@]1(C)CC(=O)[C@]2(O)C3(C)C(C(O)C(OC(=O)CCN4C(=O)c5ccccc5C4=O)[C@@]2(C)O1)C(C)(C)CC[C@@H]3O (stereo partly drawn) | 10 mg/kg
Not Active |  | C=C[C@@]1(C)CC(=O)[C@]2(O)C3(C)C(C(O)C(OC(=O)CCN4CCOCC4)[C@@]2(C)O1)C(C)(C)CC[C@@H]3O.Cl (stereo partly drawn) | 
 | 1.8 µg/mL | C=C[C@@]1(C)CC(=O)[C@]2(O)C3(C)C(C(O)C(OC(=O)CN4CCCC4)[C@@]2(C)O1)C(C)(C)CC[C@@H]3O.Cl (stereo partly drawn) | 4 mg/kg
 | > 30 µg/mL | C=C[C@@]1(C)CC(=O)[C@]2(O)C3(C)C(C(O)C(OC(=O)CN4CCC(O)CC4)[C@@]2(C)O1)C(C)(C)CC[C@@H]3O.Cl (stereo partly drawn) | 3 mg/kg
Not Active |  | C=C[C@@]1(C)CC(=O)[C@]2(O)C3(C)C(C(O)C(OC(=O)CN4CCC(NC(=O)c5ccccc5)CC4)[C@@]2(C)O1)C(C)(C)CC[C@@H]3O (stereo partly drawn) | 3 mg/kg
Not Active |  | C=C[C@@]1(C)CC(=O)[C@]2(O)C3(C)C(C(OC(=O)CCCN4CCOCC4)C(O)[C@@]2(C)O1)C(C)(C)CC[C@@H]3O.Cl (stereo partly drawn) | 2 mg/kg
 | > 10 µg/mL | C=C[C@@]1(C)CC(=O)[C@]2(O)C3(C)C(C(O)C(OC(=O)CNc4ccccc4)[C@@]2(C)O1)C(C)(C)CC[C@@H]3O (stereo partly drawn) | 2 mg/kg
 | 0.2 µg/mL | C=C[C@@]1(C)CC(=O)[C@]2(O)C3(C)C(C(OC(=O)CCN4CCN(C)CC4)C(O)[C@@]2(C)O1)C(C)(C)CC[C@@H]3O.Cl (stereo partly drawn) | 1.4 mg/kg
 | > 30 µg/mL | C=C[C@@]1(C)CC(=O)[C@]2(O)C3(C)C(C(O)C(OC(=O)Cn4nnc5ccccc54)[C@@]2(C)O1)C(C)(C)CC[C@@H]3O (stereo partly drawn) | 3 mg/kg
 | 2 µg/mL (≈ 3.02 µM) | C=C[C@@]1(C)CC(=O)[C@]2(O)C3(C)C(C(O)C(OC(=O)Cn4c(=O)c5c(ncn5COCCOC)n(C)c4=O)[C@@]2(C)O1)C(C)(C)CC[C@@H]3O (stereo partly drawn) | 6 mg/kg
 | > 30 µg/mL | C=C[C@@]1(C)CC(=O)[C@]2(O)C3(C)C(C(O)C(OC(=O)CN4CCSCC4)[C@@]2(C)O1)C(C)(C)CC[C@@H]3O.Cl (stereo partly drawn) | 3 mg/kg
Not Active |  | C=C[C@@]1(C)CC(=O)[C@]2(O)C3(C)C(C(OC(=O)C(C)Nc4ccccc4)C(O)[C@@]2(C)O1)C(C)(C)CC[C@@H]3O.Cl (stereo partly drawn) | 6.2 mg/kg
 | 1.5 µg/mL | C=C[C@@]1(C)CC(=O)[C@]2(O)C3(C)C(C(OC(=O)CN4CCSCC4)C(O)[C@@]2(C)O1)C(C)(C)CC[C@@H]3O.Cl (stereo partly drawn) | 5 mg/kg
Not Active |  | C=C[C@@]1(C)CC(=O)[C@]2(O)C3(C)C(C(O)C(OC(=O)Cn4cc(C(=O)OCC)c(=O)c5ccc(C(F)(F)F)cc54)[C@@]2(C)O1)C(C)(C)CC[C@@H]3O (stereo partly drawn) | 
 | 10 µg/mL | C=C[C@@]1(C)CC(=O)[C@]2(O)C3(C)C(C(O)C(OC(=O)CN(CC)CC)[C@@]2(C)O1)C(C)(C)CC[C@@H]3O.Cl (stereo partly drawn) | 2 mg/kg
 | > 30 µg/mL | C=C[C@@]1(C)CC(=O)[C@]2(O)C3(C)C(C(OC(=O)CCCCN4CCCCC4)C(O)[C@@]2(C)O1)C(C)(C)CC[C@@H]3O.Cl (stereo partly drawn) | 1 mg/kg
 | 1 µg/mL | C=C[C@@]1(C)CC(=O)[C@]2(O)C3(C)C(C(O)C(OC(=O)CCN4CCCCC4)[C@@]2(C)O1)C(C)(C)CC[C@@H]3O.Cl (stereo partly drawn) | 
 | > 30 µg/mL | C=C[C@@]1(C)CC(=O)[C@]2(O)C3(C)C(C(O)C(OC(=O)CN4CCCCC4)[C@@]2(C)O1)C(C)(C)CC[C@@H]3O.Cl (stereo partly drawn) | 10 mg/kg
 | > 30 µg/mL | C=C[C@@]1(C)CC(=O)[C@]2(O)C3(C)C(C(O)C(OC(=O)C(C)N4CCCCC4)[C@@]2(C)O1)C(C)(C)CC[C@@H]3O (stereo partly drawn) | 4.5 mg/kg
